Results as given in ChEMBL document CHEMBL1909619, “Synthesis and Toll-like receptor 4 (TLR4) activity of phosphatidylinositol dimannoside analogues” (J Med Chem, 2011).
Active and inactive are the calls of the source. No cut-off for these calls is given here.

Tests used:
[1] = biological target: T1, Toll-like receptor 4 (Mus musculus) (UniProt Q9QUK6); assay: Agonist activity at TLR4 in thioglycollate-elicited mouse peritoneal macrophages assessed as induction of IL-6 production in after 18 hrs by ELISA; assay type: functional
T1 sequence (whole entry): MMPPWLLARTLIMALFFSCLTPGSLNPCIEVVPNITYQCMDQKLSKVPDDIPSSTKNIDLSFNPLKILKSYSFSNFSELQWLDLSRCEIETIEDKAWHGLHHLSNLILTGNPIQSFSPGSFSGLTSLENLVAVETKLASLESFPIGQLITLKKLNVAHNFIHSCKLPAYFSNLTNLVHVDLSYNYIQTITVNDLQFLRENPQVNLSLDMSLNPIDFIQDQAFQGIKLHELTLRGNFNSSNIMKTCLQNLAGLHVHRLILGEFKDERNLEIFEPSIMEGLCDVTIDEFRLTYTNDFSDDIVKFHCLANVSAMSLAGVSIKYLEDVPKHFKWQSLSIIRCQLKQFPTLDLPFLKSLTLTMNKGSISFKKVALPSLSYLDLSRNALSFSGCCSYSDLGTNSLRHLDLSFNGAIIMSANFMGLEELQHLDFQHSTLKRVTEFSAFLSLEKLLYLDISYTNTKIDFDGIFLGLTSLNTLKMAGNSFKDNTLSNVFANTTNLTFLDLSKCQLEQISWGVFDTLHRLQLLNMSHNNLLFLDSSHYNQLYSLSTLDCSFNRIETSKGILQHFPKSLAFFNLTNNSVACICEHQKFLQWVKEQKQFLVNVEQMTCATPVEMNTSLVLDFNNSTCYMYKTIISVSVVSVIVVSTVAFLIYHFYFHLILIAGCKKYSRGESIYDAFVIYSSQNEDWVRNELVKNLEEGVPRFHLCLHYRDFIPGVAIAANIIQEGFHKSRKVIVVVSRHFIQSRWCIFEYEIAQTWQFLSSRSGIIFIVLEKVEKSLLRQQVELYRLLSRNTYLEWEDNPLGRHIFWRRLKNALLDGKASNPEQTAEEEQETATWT
Procedure, shortened: (§1)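 Thioglycollate-elicited mouse peritoneal macrophages were plated at 2×10^5 cells/well in RPMI-1640 with 10% fetal calf serum and penicillin-streptomycin. They were incubated 18 h at 37°C, 5% CO2 with compound, with or without 10 ng/ml LPS. IL-6 in the supernatant was measured by ELISA. Data are representative of at least two replicate experiments, and significance was tested by ANOVA.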

Toll-like receptor 4 = biological target: T2, Toll-like receptor 4 (Mus musculus, UniProt Q9QUK6); assay: (§2) Inhibition of LPS-induced TLR4 activation in thioglycollate-elicited mouse peritoneal macrophages assessed as inhibition of IL-6 production after 18 hrs by ELISA; procedure, shortened: as §1
T2 sequence (Q9QUK6 whole entry): T1 sequence (whole entry)

[2] = Cytotoxicity against mouse peritoneal macrophages assessed as cell viability by trypan blue exclusion assay; assay type: cell-based; details: peritoneal macrophage cell
Procedure, shortened: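 Thioglycollate-elicited mouse peritoneal macrophages were plated at 2×10^5 cells/well in supplemented RPMI-1640. They were exposed to compound, with or without 10 ng/ml LPS, for 18 h at 37°C, 5% CO2. Viability was then scored by trypan blue exclusion.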

[3] = biological target: T1, Toll-like receptor 4 (Mus musculus); assay: Enhancement of LPS-induced TLR4 activation in mouse peritoneal macrophages assessed as IL-6 production at 0.6 to 19.2 uM after 18 hrs by ELISA; procedure, shortened: as §1
[4] = biological target: T1, Toll-like receptor 4 (Mus musculus); assay: as §2; procedure, shortened: as §1
Macrophage = assay: Induction of IL-6 production in TLR4-deficient mouse macrophages; assay type: functional, cell-based
[5] = biological target: Toll-like receptor 4 (Homo sapiens) (UniProt O00206); assay: Partial agonist activity at TLR4 transfected in Sf9 insect cells assessed as inhibition of LPS-mediated sTLR4/MD2 homodimerization after 1 hr by native PAGE; assay type: functional, cell-based
Procedure, shortened: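 The sTLR4 ectodomain/MD-2 complex was co-expressed in Hi5 insect cells from baculovirus made in SF9 cells. It was purified by Ni-NTA and Strep-Tactin affinity, tag removal with thrombin, and size exclusion. After 1 h at room temperature, the mixture was resolved by native PAGE on a 4–20% gel at pH 8.8.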

Sf9 [6] = assay: Binding affinity at MD1 transfected in Sf9 insect cells after 1 hr by native PAGE; assay type: cell-based
Procedure, shortened: (§3)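 MD-1 was expressed by baculovirus and purified by Ni-NTA affinity, anion exchange and gel filtration. It was combined with compound and then LPS in 20 mM Hepes pH 7.4/150 mM NaCl. After 1 h at room temperature, the mixture was analysed by native PAGE on a 4–20% gradient gel at pH 8.8.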

Sf9 [7] = assay: Competitive binding affinity at MD1 transfected in Sf9 insect cells after 1 hr by native PAGE in presence of LPS; assay type: cell-based; procedure, shortened: as §3

Chain of Toll-like receptor 4 (Homo sapiens) (O00206 whole entry, the tested form may be a part): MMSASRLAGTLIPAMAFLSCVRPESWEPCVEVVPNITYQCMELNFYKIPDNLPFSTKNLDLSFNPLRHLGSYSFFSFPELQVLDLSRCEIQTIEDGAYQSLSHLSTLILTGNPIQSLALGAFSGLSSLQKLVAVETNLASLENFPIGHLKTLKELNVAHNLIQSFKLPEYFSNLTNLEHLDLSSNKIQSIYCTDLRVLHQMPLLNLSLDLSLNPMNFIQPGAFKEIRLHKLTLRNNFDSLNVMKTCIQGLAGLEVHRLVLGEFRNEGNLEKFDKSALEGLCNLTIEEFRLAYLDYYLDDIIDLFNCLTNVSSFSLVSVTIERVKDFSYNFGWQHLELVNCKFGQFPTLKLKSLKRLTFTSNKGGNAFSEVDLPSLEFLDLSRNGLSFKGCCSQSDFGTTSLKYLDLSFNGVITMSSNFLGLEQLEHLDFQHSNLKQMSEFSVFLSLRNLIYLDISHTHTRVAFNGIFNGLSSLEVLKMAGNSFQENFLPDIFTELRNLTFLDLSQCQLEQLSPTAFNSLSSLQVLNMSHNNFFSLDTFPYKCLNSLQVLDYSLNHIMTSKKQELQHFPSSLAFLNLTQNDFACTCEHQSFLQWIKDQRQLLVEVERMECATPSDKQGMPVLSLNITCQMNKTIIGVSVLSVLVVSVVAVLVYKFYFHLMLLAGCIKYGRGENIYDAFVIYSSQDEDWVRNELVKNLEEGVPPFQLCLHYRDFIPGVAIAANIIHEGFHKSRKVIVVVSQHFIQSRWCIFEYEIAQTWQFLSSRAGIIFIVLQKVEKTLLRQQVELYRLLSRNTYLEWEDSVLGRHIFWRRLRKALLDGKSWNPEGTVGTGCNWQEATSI

Compound	Activity [1] [pg/mL]	IC50 (Toll-like receptor 4) [µM]	Activity [3]	inhibition [4]	Activity [5]	Activity [2]	Activity (Macrophage)	Activity (Sf9 [6])	Activity (Sf9 [7])
CCCCCCCCCCCCCCCC(=O)N[C@H](COC(=O)CCCCCCCCCCCCCCC)COP(=O)(O)O[C@@H]1[C@H](O[C@H]2O[C@H](CO)[C@@H](O)[C@H](O)[C@@H]2O)[C@H](O)[C@@H](O)[C@H](O)[C@H]1O[C@H]1O[C@H](CO)[C@@H](O)[C@H](O)[C@@H]1O	664	22.7	–	–	–	Non-toxic	–	–	–
CCCCCCCCCCCCCCCCOC[C@H](COP(=O)(O)O[C@@H]1[C@H](O[C@H]2O[C@H](CO)[C@@H](O)[C@H](O)[C@@H]2O)[C@H](O)[C@@H](O)[C@H](O)[C@H]1O[C@H]1O[C@H](CO)[C@@H](O)[C@H](O)[C@@H]1O)OCCCCCCCCCCCCCCCC	494	23.3	–	–	–	Non-toxic	–	–	–
CCCCCCCCCCCCCCCC(=O)OC[C@H](COP(=O)(O)O[C@@H]1[C@H](O[C@H]2O[C@H](CO)[C@@H](O)[C@H](O)[C@@H]2O)[C@H](O)[C@@H](O)[C@H](O)[C@H]1O[C@H]1O[C@H](CO)[C@@H](O)[C@H](O)[C@@H]1O)OC(=O)CCCCCCCCCCCCCCC	817	40.2	–	–	Active	Non-toxic	inactive	Active	Dose-dependent effect
CCCCCCCCCCCCCCCC(=O)OC[C@H](COP(=O)(O)OC(CO[C@H]1O[C@H](CO)[C@@H](O)[C@H](O)[C@@H]1O)CO[C@H]1O[C@H](CO)[C@@H](O)[C@H](O)[C@@H]1O)OC(=O)CCCCCCCCCCCCCCC	143	12.9	–	–	–	Non-toxic	–	–	–
CCCCCCCCCCCCCCCCO[C@H](COC(=O)CCCCCCCCCCCCCCC)COP(=O)(O)OC(CO[C@H]1O[C@H](CO)[C@@H](O)[C@H](O)[C@@H]1O)CO[C@H]1O[C@H](CO)[C@@H](O)[C@H](O)[C@@H]1O	923	42.8	–	–	–	Non-toxic	–	–	–

The next lines start with results.

Activity [1] [pg/mL]	IC50 (Toll-like receptor 4) [µM]	Activity [3]	inhibition [4]	Activity [5]	Compound	Activity [2]	Activity (Macrophage)	Activity (Sf9 [6])	Activity (Sf9 [7])
1130	28.8	–	–	–	CCCCCCCCCCCCCCCCOC[C@H](COP(=O)(O)O[C@@H]1[C@H](O[C@H]2O[C@H](CO)[C@@H](O)[C@H](O)[C@@H]2O)[C@H](O)[C@@H](O)[C@H](O)[C@H]1O[C@H]1O[C@H](CO)[C@@H](O)[C@H](O)[C@@H]1O)OC(=O)CCCCCCCCCCCCCCC	Non-toxic	–	–	–
275	–	Active	–	–	CCCCCCCCCCCCCCCCO[C@H](COC(=O)CCCCCCCCCCCCCCC)COP(=O)(O)O[C@@H]1[C@H](O[C@H]2O[C@H](COC(=O)CCCCCCCCCCCCCCC)[C@@H](O)[C@H](O)[C@@H]2O)[C@H](O)[C@@H](O)[C@H](O)[C@H]1O[C@H]1O[C@H](CO)[C@@H](O)[C@H](O)[C@@H]1O	Non-toxic	–	–	–
1460	30.3	–	Dose-dependent effect	–	CCCCCCCCCCCCCCCCO[C@H](COC(=O)CCCCCCCCCCCCCCC)COP(=O)(O)O[C@@H]1[C@H](O[C@H]2O[C@H](CO)[C@@H](O)[C@H](O)[C@@H]2O)[C@H](O)[C@@H](O)[C@H](O)[C@H]1O[C@H]1O[C@H](CO)[C@@H](O)[C@H](O)[C@@H]1O	Non-toxic	–	–	–
